# Measurements published in ChEMBL document CHEMBL5058577, “EUbOPEN Chemogenomics Library 2 (Multiplex)” (2022).
# Test system: Fibroblast
# Assay: Multiplex assay against human fibroblast
# Type: toxicity, cell-based
# How it was run: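 Values for tubulin, mitochondrial-mass and membrane-permeability phenotypes are per cents of cells with healthy nuclei. These cells were identified by CellPathfinder machine-learning gating of live cells that had been stained at seeding with Hoechst33342, BioTracker Green Microtubule Cytoskeleton Dye, MitoTracker Red and Annexin V Alexa Fluor 680 and imaged on a CQ1 microscope at 37°C and 5% CO2 after compound addition. The gating first set Hoechst high-intensity objects apart from normal cells, then split normal cells into healthy, pyknosed or fragmented nuclei, and pyknosed cells into mitotic or apoptotic.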
# [1] = 12 h, 1 µM, compound concentration 1 uM, replicate 1
# [2] = 12 h, 1 µM, compound concentration 1 uM, replicate 2
# [3] = 12 h, 10 µM, compound concentration 10 uM, replicate 1
# [4] = 12 h, 10 µM, compound concentration 10 uM, replicate 2
# [5] = 24 h, 1 µM, compound concentration 1 uM, replicate 1
# [6] = 24 h, 1 µM, compound concentration 1 uM, replicate 2
# [7] = 24 h, 10 µM, compound concentration 10 uM, replicate 1
# [8] = 24 h, 10 µM, compound concentration 10 uM, replicate 2
# [9] = 48 h, 1 µM, compound concentration 1 uM, replicate 1
# [10] = 48 h, 1 µM, compound concentration 1 uM, replicate 2
# [11] = 48 h, 10 µM, compound concentration 10 uM, replicate 1
# [12] = 48 h, 10 µM, compound concentration 10 uM, replicate 2
smiles,measurement,setting,value
CCCOc1ccc2[nH]cc(C3=CCNCC3)c2n1.Cl,Population Apoptotic (%),[1],42%
same,Population Fragmented Nuclei (%),[1],13%
same,Population Healthy Nuclei (%),[1],71%
same,Population Hoechst High Intensity Objects (%),[1],2%
same,Population Membrane Permeable-Phenotype (%),[1],0%
same,Population Mitochondria Different-Phenotype (%),[1],6%
same,Population Mitotic Cells (%),[1],57%
same,Population Normal (%),[1],97%
same,Population Pyknosed Nuclei (%),[1],15%
same,Population Tubulin-Different-Phenotype (%),[1],27%
same,Total Cell Count,[1],143
same,Population Apoptotic (%),[2],48%
same,Population Fragmented Nuclei (%),[2],25%
same,Population Healthy Nuclei (%),[2],52%
same,Population Hoechst High Intensity Objects (%),[2],0%
same,Population Membrane Permeable-Phenotype (%),[2],8%
same,Population Mitochondria Different-Phenotype (%),[2],2%
same,Population Mitotic Cells (%),[2],51%
same,Population Normal (%),[2],99%
same,Population Pyknosed Nuclei (%),[2],21%
same,Population Tubulin-Different-Phenotype (%),[2],47%
same,Total Cell Count,[2],137
same,Population Apoptotic (%),[3],70%
same,Population Fragmented Nuclei (%),[3],16%
same,Population Healthy Nuclei (%),[3],70%
same,Population Hoechst High Intensity Objects (%),[3],4%
same,Population Membrane Permeable-Phenotype (%),[3],0%
same,Population Mitochondria Different-Phenotype (%),[3],12%
same,Population Mitotic Cells (%),[3],29%
same,Population Normal (%),[3],95%
same,Population Pyknosed Nuclei (%),[3],13%
same,Population Tubulin-Different-Phenotype (%),[3],41%
same,Total Cell Count,[3],133
same,Population Apoptotic (%),[4],40%
same,Population Fragmented Nuclei (%),[4],31%
same,Population Healthy Nuclei (%),[4],48%
same,Population Hoechst High Intensity Objects (%),[4],2%
same,Population Membrane Permeable-Phenotype (%),[4],1%
same,Population Mitochondria Different-Phenotype (%),[4],10%
same,Population Mitotic Cells (%),[4],60%
same,Population Normal (%),[4],97%
same,Population Pyknosed Nuclei (%),[4],20%
same,Population Tubulin-Different-Phenotype (%),[4],59%
same,Total Cell Count,[4],125
same,Population Apoptotic (%),[5],57%
same,Population Fragmented Nuclei (%),[5],14%
same,Population Healthy Nuclei (%),[5],76%
same,Population Hoechst High Intensity Objects (%),[5],2%
same,Population Membrane Permeable-Phenotype (%),[5],0%
same,Population Mitochondria Different-Phenotype (%),[5],6%
same,Population Mitotic Cells (%),[5],42%
same,Population Normal (%),[5],97%
same,Population Pyknosed Nuclei (%),[5],9%
same,Population Tubulin-Different-Phenotype (%),[5],20%
same,Total Cell Count,[5],155
same,Population Apoptotic (%),[6],38%
same,Population Fragmented Nuclei (%),[6],28%
same,Population Healthy Nuclei (%),[6],52%
same,Population Hoechst High Intensity Objects (%),[6],0%
same,Population Membrane Permeable-Phenotype (%),[6],5%
same,Population Mitochondria Different-Phenotype (%),[6],5%
same,Population Mitotic Cells (%),[6],61%
same,Population Normal (%),[6],100%
same,Population Pyknosed Nuclei (%),[6],18%
same,Population Tubulin-Different-Phenotype (%),[6],40%
same,Total Cell Count,[6],140
same,Population Apoptotic (%),[7],61%
same,Population Fragmented Nuclei (%),[7],23%
same,Population Healthy Nuclei (%),[7],64%
same,Population Hoechst High Intensity Objects (%),[7],1%
same,Population Membrane Permeable-Phenotype (%),[7],0%
same,Population Mitochondria Different-Phenotype (%),[7],12%
same,Population Mitotic Cells (%),[7],38%
same,Population Normal (%),[7],98%
same,Population Pyknosed Nuclei (%),[7],11%
same,Population Tubulin-Different-Phenotype (%),[7],36%
same,Total Cell Count,[7],159
same,Population Apoptotic (%),[8],50%
same,Population Fragmented Nuclei (%),[8],20%
same,Population Healthy Nuclei (%),[8],68%
same,Population Hoechst High Intensity Objects (%),[8],2%
same,Population Membrane Permeable-Phenotype (%),[8],4%
same,Population Mitochondria Different-Phenotype (%),[8],8%
same,Population Mitotic Cells (%),[8],50%
same,Population Normal (%),[8],97%
same,Population Tubulin-Different-Phenotype (%),[8],61%
same,Total Cell Count,[8],107
same,Population Apoptotic (%),[9],69%
same,Population Fragmented Nuclei (%),[9],17%
same,Population Healthy Nuclei (%),[9],74%
same,Population Hoechst High Intensity Objects (%),[9],2%
same,Population Membrane Permeable-Phenotype (%),[9],0%
same,Population Mitochondria Different-Phenotype (%),[9],5%
same,Population Mitotic Cells (%),[9],30%
same,Population Normal (%),[9],97%
same,Population Pyknosed Nuclei (%),[9],8%
same,Population Tubulin-Different-Phenotype (%),[9],23%
same,Total Cell Count,[9],162
same,Population Apoptotic (%),[10],64%
same,Population Fragmented Nuclei (%),[10],36%
same,Population Healthy Nuclei (%),[10],53%
same,Population Hoechst High Intensity Objects (%),[10],4%
same,Population Membrane Permeable-Phenotype (%),[10],5%
same,Population Mitochondria Different-Phenotype (%),[10],2%
same,Population Mitotic Cells (%),[10],35%
same,Population Normal (%),[10],95%
same,Population Pyknosed Nuclei (%),[10],9%
same,Population Tubulin-Different-Phenotype (%),[10],40%
same,Total Cell Count,[10],147
same,Population Apoptotic (%),[11],73%
same,Population Fragmented Nuclei (%),[11],21%
same,Population Healthy Nuclei (%),[11],65%
same,Population Hoechst High Intensity Objects (%),[11],2%
same,Population Membrane Permeable-Phenotype (%),[11],0%
same,Population Mitochondria Different-Phenotype (%),[11],9%
same,Population Mitotic Cells (%),[11],26%
same,Population Normal (%),[11],97%
same,Population Pyknosed Nuclei (%),[11],13%
same,Population Tubulin-Different-Phenotype (%),[11],45%
same,Total Cell Count,[11],150
same,Population Apoptotic (%),[12],60%
same,Population Fragmented Nuclei (%),[12],32%
same,Population Healthy Nuclei (%),[12],62%
same,Population Hoechst High Intensity Objects (%),[12],5%
same,Population Membrane Permeable-Phenotype (%),[12],4%
same,Population Mitochondria Different-Phenotype (%),[12],13%
same,Population Mitotic Cells (%),[12],40%
same,Population Normal (%),[12],94%
same,Population Pyknosed Nuclei (%),[12],4%
same,Population Tubulin-Different-Phenotype (%),[12],44%
same,Total Cell Count,[12],116
